Measurements as given in publication PMC6980386 (Traffic (Copenhagen, Denmark), 2019).

Legend:
FL huCD4 L16A = FL huCD4 L16A (Homo sapiens, UniProt P01730, L16A); assay: CADA down-modulation of cellular huCD4; type: cell-based
Procedure, shortened: (§1)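 HEK293T cells, seeded overnight in DMEM with 10% serum, 1 mM sodium pyruvate and 0.075% NaHCO₃, were lipofected with full-length human CD4 (WT or mutant). Test compound in DMSO was added 6 h post-transfection as 1:5 serial dilutions (50–0.016 μM) for 48 h. Surface CD4 was stained with FITC/APC anti-CD4 (SK3) and read by flow cytometry. IC50 is 50% of the untreated signal, from four-parameter fits of ≥3 replicate experiments. FC is mutant/WT mean IC50.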

huCD4_1–32-YFP L30A = huCD4_1–32-YFP L30A (Homo sapiens, UniProt P01730, L30A); assay: CADA inhibition of huCD4_1–32-YFP secretion; type: cell-based
Procedure, shortened: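 HEK293T cells were grown in DMEM with 10% FBS and 10 mM HEPES, seeded and left to adhere overnight, then transiently transfected with plasmid by Lipofectamine. Test compound was added 6 h after transfection as a 1:5 serial dilution (50 to 0.016 μM) for 48 h. Secreted YFP in the supernatant was captured on GFP-Trap magnetic beads for 1 h, washed with PBS and measured by flow cytometry. IC50 is the concentration that halves the signal relative to the untreated control, taken from a four-parameter fit of at least three replicate experiments. FC is the mutant mean IC50 divided by the WT mean IC50.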

[1] = target: truncated huCD4 D1D2 L18A (Homo sapiens, UniProt P01730, L18A); assay: Cell-free in vitro translation and translocation; type: biochemical; settings: 15 μM CADA
Procedure, shortened: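 Truncated huCD4 D1D2 (lacking glycosylation sites and membrane anchor) was made by PCR and transcribed with T7. Proteinase K protection ran 30 min on ice and was quenched with PMSF. Products were separated by SDS-PAGE and imaged by phosphor imaging. The SP-cleaved band was normalised to the matching control. Data are from 2–5 independent experiments, compared with WT by Welch t test.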

FL huCD4 K27R = FL huCD4 K27R (Homo sapiens, UniProt P01730, K27R); assay: CADA down-modulation of cellular huCD4; type: cell-based; settings: HEK293T, 48h
Procedure, shortened: as §1

[2] = + less, − more sensitive to CADA

C=C1CN(S(=O)(=O)c2ccc(C)cc2)CCCN(Cc2ccccc2)CCCN(S(=O)(=O)c2ccc(C)cc2)C1 [CADA, Cyclotriazadisulfonamide]
Cellular huCD4 FC (fold change of mean IC50 relative to WT) (FL huCD4 L16A; [2]): −4.9 | IC50 (FL huCD4 L16A; read-out: Cellular huCD4 IC50 (μM) Mean, HEK293T, CADA 48h): 0.11 µM | Secreted YFP FC (fold change of mean IC50 relative to WT) (huCD4_1–32-YFP L30A; [2]): −1.2 | IC50 (huCD4_1–32-YFP L30A; read-out: Secreted YFP IC50 (μM) Mean, HEK293T, CADA 48h): 1.08 µM | sensitivity of translocation towards CADA compared to WT [1]: higher sensitivity towards CADA | sensitivity to CADA (FL huCD4 K27R): kept full sensitivity to CADA
